Laboratory results: article PMC3545439 (Investigational new drugs, 2010)
Read-outs that look alike come from different tables or passages of the source.

Assays:
[1] = Flavopiridol plasma pharmacokinetics in patients; type: in vivo, human
[2] = system: patients with advanced solid tumors; experiment: Phase I dose escalation: toxicity; type: in vivo, human
Procedure, shortened: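 Open-label, non-randomized 3+3 escalation in groups of 3–6, outpatient, with no intra-patient escalation. […] DLT was grade 4 hematologic or grade 3–4 non-hematologic toxicity (including diarrhea despite prophylaxis), or delay allowing fewer than 2 treatments in weeks 1–3. MTD was one level below the dose at which ≥2 patients had first-cycle DLT.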

[3] = system: patients; conditions: PO daily × 3 days, every 14 days, with infusional fluorouracil and leucovorin; cited from earlier work
[4] = cited from earlier work
[5] = cited from earlier work; remark: listed apart in the source
[6] = Vorinostat serum pharmacokinetics in patients; type: in vivo, human

SMILES | Cmax ([1]; human, plasma, intravenous) [µM] | patients achieving flavopiridol Cmax of ≥2 μM ([1]; patients tested (20)) [%] | maximum tolerated dose (MTD), flavopiridol ([2]; 21-d schedule, bolus over 1 hr days 2 and 9, with vorinostat 600 mg/d) [mg/m^2] | maximum tolerated dose (MTD), flavopiridol ([2]; 28-d schedule, split dose days 2 and 16, with vorinostat 800 mg/d) | MTD of vorinostat [3] | vorinostat level that enhances chemotherapy in vitro [4] [µM] | Cmax ([5]; read-out: average Cmax, vorinostat in combination with carboplatin and paclitaxel or FOLFOX) [µM] | Cmax ([5]; standard dose 400 mg PO daily continuously) [µM] | Cmax ([5]; vorinostat 900 mg/m^2 IV daily × 3 days every 3 weeks) [µM] | maximum tolerated dose (MTD) of vorinostat ([2]; 21-d schedule: days 1–3 and 8–10, with flavopiridol 60 mg/m^2 over 1 hr days 2 and 9) [mg/day] | maximum tolerated dose (MTD) of vorinostat ([2]; 28-d schedule: days 1–3 and 15–17, with split-dose flavopiridol days 2 and 16) [mg/day] | patients achieving vorinostat Cmax ≥2.5 μM ([6]; 800 mg dose level (MTD)) [%] | increase of vorinostat Cmax by flavopiridol ([6]; cycle 1 versus cycle −1, all patients, 95% CI 11%–43%) [%]
CN1CC[C@H](c2c(O)cc(O)c3c(=O)cc(-c4ccccc4Cl)oc23)[C@H](O)C1 [flavopiridol] | 3.92 | 90 | 60 | 30 mg/m^2 over 30 min followed by 30 mg/m^2 over 4 h |  |  |  |  |  |  |  |  | 
O=C(CCCCCCC(=O)Nc1ccccc1)NO [vorinostat, suberoylanilide hydroxamic acid] |  |  |  |  | 1,700 mg | > 2.5 | < 2 | ~2.5 | > 30 | 600 | 800 | 86 | 27
